Screening data: PubChem, The Scripps Research Institute Molecular Screening Center
Only some compounds are listed: those with a hit (about 4.6% of all), similar ones and a draw of the others.
OX1R antag-1 – OX1R (HCRTR1) antagonists, primary screen, fluorescence, CHO/OX1R cells, Fluo-8 calcium, orexin A | inhibition, % at 5 µM | 330,000 tested, 0.43% active | Orexin/Hypocretin receptor type 1 (Homo sapiens), O43613 | Fluo-8 calcium fluorescence;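 active means inhibition above its plate's threshold, mean inhibition of all tested compounds on the plate plus 3 SD, cut at about 37% in these data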;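 further: 0% = orexin A challenge wells and 100% = SB-334867-A antagonist wells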
GPR7 antagonist – GPR7 receptor antagonists, primary screen, cell-based, fluorescence, single concentration; GPR7-expressing cells, fluorescence antagonist assay; inhibition, % at 4.4 µM; 290,000 tested, 1.1% active; AID 1861, 2009; in the data active means inhibition above about 16%, passing the limit was not always enough;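 further: cells stimulated with the agonist NPW; 0% = agonist with vehicle and 100% = vehicle without agonist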
Target sequence (P48145 whole entry, looked up): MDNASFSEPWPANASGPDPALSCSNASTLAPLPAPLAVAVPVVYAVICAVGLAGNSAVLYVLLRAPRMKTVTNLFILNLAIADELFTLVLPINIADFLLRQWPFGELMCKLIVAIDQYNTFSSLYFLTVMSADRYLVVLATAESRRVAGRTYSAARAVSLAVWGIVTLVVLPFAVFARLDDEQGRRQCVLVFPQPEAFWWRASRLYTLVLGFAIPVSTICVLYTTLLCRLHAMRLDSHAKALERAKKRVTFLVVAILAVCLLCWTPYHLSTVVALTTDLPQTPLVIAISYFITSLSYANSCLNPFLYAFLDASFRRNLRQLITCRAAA
TAAR1 antagonist – human TAAR1 antagonists, primary screen, Fluo-8 calcium fluorescence, CHO RD-HGA16 cells | Trace amine-associated receptor 1 (Homo sapiens), Q96RJ0 | antagonist | inhibition, % at 3 µM | 360,000 tested, 1.5% active | AID 624466, 2012;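 active means inhibition above a per-plate cutoff, the mean inhibition of test compounds on that plate plus 3 SD, cut at about 49% in these data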;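 further: 0% = DMSO plus EC80 beta-PEA response and 100% = DMSO alone without agonist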
Target sequence (Q96RJ0 whole entry, looked up): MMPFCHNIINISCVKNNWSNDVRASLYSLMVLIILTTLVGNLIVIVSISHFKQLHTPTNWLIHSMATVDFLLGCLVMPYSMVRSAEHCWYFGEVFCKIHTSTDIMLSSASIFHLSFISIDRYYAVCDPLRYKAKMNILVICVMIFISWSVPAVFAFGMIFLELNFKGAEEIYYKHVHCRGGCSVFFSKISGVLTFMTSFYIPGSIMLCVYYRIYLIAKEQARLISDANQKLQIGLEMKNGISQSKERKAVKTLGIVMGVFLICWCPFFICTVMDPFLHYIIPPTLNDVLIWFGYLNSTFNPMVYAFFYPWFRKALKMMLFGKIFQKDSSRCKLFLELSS
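test system = CHO RD-HGA16 cells bearing hTAAR1 | replication = singlicate | controls = DMSO-only wells and EC80 β-PEA-stimulated wells | reagent = EC80 β-phenethylamine stimulus | read-out basis = percent inhibition of PEA-evoked calcium signal, max/basal emission ratio | schedule = seeding 17-24 h prior, 75-min 37 °C, 30-min RT dye loading | signal = kinetic Fluo-8 calcium fluorescence measurement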
OX1R antag-2 – antagonists of human orexin 1 receptor (OX1R) | Orexin/Hypocretin receptor type 1 (Homo sapiens), O43613 | OX1R-expressing cells, FRET antagonist read-out | inhibition, % at 6.6 µM | 330,000 tested, 1.8% active | AID 485270, 2010; in the data active means inhibition mostly above about 38%, no sharp cut-off; inactive means mostly below about 40%;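 further: 0% = agonist challenge alone and 100% = reference antagonist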
CHO parental Ca – ATP-evoked calcium signal inhibitors, parental CHO, primary screen, counter-screen for OX1R antagonist project, cell-based, fluorescence, Fluo-8 calcium dye; inhibition, % at 5.6 µM; AID 463079, 2010; 330,000 tested, 0.63% active; parental CHO-K1, ATP-induced calcium, Fluo-8 fluorescence;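 active means inhibition above that plate's mean sample inhibition plus 3 SD, cut at about 26% in these data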;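 further: 0% = ATP-challenged DMSO wells and 100% = DMSO wells without ATP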
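Material: parental CHO cells / Compound: single nominal dose of 5.6 µM per compound / Signal: Fluo-8 fluorescence / Replicates: singlicate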
TAAR1 agonist – human TAAR1 agonists, primary screen, Fluo-8 calcium fluorescence, CHO RD-HGA16 cells | AID 624467, 2012 | activation, % at 3 µM | vehicle wells 0%, saturating PEA agonist 100% | 360,000 tested, 0.99% active | Trace amine-associated receptor 1 (Homo sapiens), Q96RJ0;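 active means activation above the mean activation of all test compounds in the run plus 3 SD, cut at about 38% in these data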
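Signal – calcium-sensitive Fluo-8 signal, excitation 470-495, emission 515-575 nm · System – RD-HGA16 (CHO) cells co-expressing Gα16 and hTAAR1 · Incubation – 17-24 h seeding, 75 min 37 °C dye, 30 min RT · Compound dosing – 3 µM single concentration · Repeats – no replicates (n 1)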
OX1R Fluo8 conf – OX1R (HCRTR1) antagonists, confirmation, fluorescence, CHO/OX1R cells, Fluo-8 calcium, orexin A. 1,100 tested, 38% active. orexin A calcium Fluo-8 fluorescence. AID 492963, 2010. shares compounds with OX1R antag-1. inhibition, % at 5 µM; in the data active means inhibition above about 29%;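 further: 0% = agonist challenge alone and 100% = reference antagonist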
CHO Ca triplic – ATP-evoked calcium inhibition in parental CHO, counter-screen for OX1R antagonist project, cell-based, fluorescence, CHO-K1, triplicate | inhibition, % at 5.6 µM | shares compounds with OX1R antag-1 | ATP-induced calcium, Fluo-8 fluorescence | 1,100 tested, 9.3% active;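 active means inhibition above a per-plate limit, the mean inhibition of that plate's test compounds plus 3 SD, cut at about 25% in these data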;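 further: 0% = ATP challenge with DMSO and 100% = DMSO without ATP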
OX1R HTRF conf – OX1R (HCRTR1) antagonists, confirmation, cell-based, HTRF; 1,800 tested, 49% active; shares compounds with OX1R antag-2; AID 492964, 2010; OX1R-expressing cells, HTRF antagonist assay; inhibition, % at 6.6 µM; in the data active means inhibition above about 55%;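 further: CHO cells expressing OX1R stimulated with orexin A at about EC80; 0% = agonist challenge alone and 100% = reference antagonist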
CHO-K1 HTRF cnt – signal inhibition in parental CHO-K1 cells, counter-screen for OX1R antagonist project, cell-based, HTRF; 1,800 tested, 48% active; shares compounds with OX1R antag-2; AID 493232, 2011; inhibition, % at 6.6 µM; HTRF counterscreen; in the data active means inhibition above about 17%;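 further: 0% = agonist challenge with vehicle and 100% = vehicle alone without agonist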
nonsel antag count – nonselective antagonists in TAAR1 counter-screen cells, counter-screen for hTAAR1 antagonist project, cell-based, fluorescence, calcium. shares compounds with TAAR1 antagonist. counterscreen cell line, antagonist mode. inhibition, % at 3 µM. 2,400 tested, 77% active; in the data active means inhibition above about 22%;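 further: CHO-Ga16 host cells stimulated with ATP at an EC80 level; 0% = agonist EC80 plus vehicle and 100% = vehicle without agonist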
TAAR1 antag conf – human TAAR1 antagonists, retest of hits, confirmation, cell-based, fluorescence; shares compounds with TAAR1 antagonist; TAAR1-expressing cells, fluorescence antagonist read-out; inhibition, % at 3 µM; 2,400 tested, 40% active; AID 651785, 2012; in the data active means inhibition above about 49%;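 further: CHO-Ga16 host cells challenged with agonist PEA near its EC80; 0% = agonist at EC80 plus vehicle and 100% = vehicle with no agonist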
Ga16 nonsel ag – calcium activation in Ga16-expressing cells, counter-screen for TAAR1 antagonist project, cell-based, fluorescence; shares compounds with TAAR1 antagonist; agonist counterscreen; activation, % at 3 µM; 2,400 tested, 18% active; in the data active means activation above about 12%;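 further: 0% = vehicle wells and 100% = saturating stimulus response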
TAAR1 ag count – TAAR1 activation by candidate antagonists – cell-based, fluorescence, counter-screen for TAAR1 antagonist project; AID 651955, 2012; hTAAR1 cell line, agonist mode; 2,400 tested, 2% active; shares compounds with TAAR1 antagonist; activation, % at 3 µM; in the data active means activation above about 37%;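 further: CHO cells stably expressing TAAR1 with calcium dye readout; 0% = DMSO vehicle and 100% = full agonist response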
* hit, by the source's call.

What do the screens show for `CC(NS(=O)(=O)c1cccc(Cl)c1)C(=O)Nc1ccc(-c2nc3ccccc3s2)cc1` (centres undefined)?
OX1R antag-1: 34; GPR7 antagonist: -7; TAAR1 antagonist: 64*; OX1R antag-2: 55; CHO parental Ca: -4; TAAR1 agonist: 25; OX1R Fluo8 conf: 12; CHO Ca triplic: -8; nonsel antag count: 37*; TAAR1 antag conf: 45; Ga16 nonsel ag: 12*; TAAR1 ag count: 24

What do the screens show for `O=C(OCC#CCSc1nnc(-c2cccc3ccccc23)o1)c1cccc2[nH]ccc12`?
OX1R antag-1: 68*; TAAR1 antagonist: 51*; OX1R antag-2: 67*; CHO parental Ca: -11; TAAR1 agonist: 11; OX1R Fluo8 conf: 30*; CHO Ca triplic: -8; OX1R HTRF conf: 88*; CHO-K1 HTRF cnt: -1; nonsel antag count: 16; TAAR1 antag conf: 25; Ga16 nonsel ag: 2; TAAR1 ag count: 0

How did CC(=O)Nc1cc(-c2cccc(NS(C)(=O)=O)c2)cn2c(-c3ccccc3)cnc12 do in these assays?
TAAR1 antagonist: 29; TAAR1 agonist: 6

How did COc1cn(-c2ccccc2)nc1C(=O)Nc1ccc(C)cc1Cl do in these assays?
OX1R antag-1: 28; GPR7 antagonist: -10; TAAR1 antagonist: 0; OX1R antag-2: 64; CHO parental Ca: -18; TAAR1 agonist: -2; OX1R Fluo8 conf: 17; CHO Ca triplic: 12

Results for CN(c1cc(Cl)c2c(c1)OCO2)c1cc2c(c3c1ccn3C)C1CCC2C1 (centres undefined) ?
TAAR1 antagonist: -5; TAAR1 agonist: 6

Results for COc1cccc(C(=O)Nc2cccc(-c3nnc(-c4ccccc4)o3)c2)c1 ?
OX1R antag-1: 44; TAAR1 antagonist: 74*; OX1R antag-2: 14; CHO parental Ca: 2; TAAR1 agonist: 9; OX1R Fluo8 conf: 0; CHO Ca triplic: -13; nonsel antag count: 23*; TAAR1 antag conf: 56*; Ga16 nonsel ag: 7; TAAR1 ag count: 10

What do the screens show for `NC(=O)c1ccsc1NC(=O)COC(=O)/C=C/c1ccccc1[N+](=O)[O-]`?
OX1R antag-1: 57*; TAAR1 antagonist: 78*; OX1R antag-2: 24; CHO parental Ca: -3; TAAR1 agonist: 21; OX1R Fluo8 conf: 25; CHO Ca triplic: -8; nonsel antag count: 38*; TAAR1 antag conf: 60*; Ga16 nonsel ag: 14*; TAAR1 ag count: 22

What do the screens show for `CC1CCC(C(C)C)C(OC(=O)CSc2nc(N)cc(=O)[nH]2)C1` (centres undefined)?
OX1R antag-1: -19; GPR7 antagonist: -1; TAAR1 antagonist: -7; OX1R antag-2: 5; CHO parental Ca: -21; TAAR1 agonist: 6

Results for O=C(COc1ccccc1[N+](=O)[O-])Nc1ccc(N2CCN(C(=O)c3cccs3)CC2)cc1 ?
OX1R antag-1: 22; GPR7 antagonist: -24; TAAR1 antagonist: 92*; OX1R antag-2: 34; CHO parental Ca: 25; TAAR1 agonist: 22; OX1R Fluo8 conf: 62*; CHO Ca triplic: 36*; nonsel antag count: 50*; TAAR1 antag conf: 71*; Ga16 nonsel ag: 22*; TAAR1 ag count: 21

How did O=[N+]([O-])c1ccc(Oc2ccc(-c3nnco3)cc2)c(Cl)c1 do in these assays?
OX1R antag-1: -7; GPR7 antagonist: 7; TAAR1 antagonist: 13; OX1R antag-2: 45; CHO parental Ca: 1; TAAR1 agonist: -1

How did O=C(NCc1cccs1)c1ccc(-c2ccc(F)c(F)c2)c2ccoc12 do in these assays?
TAAR1 antagonist: 7; TAAR1 agonist: 2

What do the screens show for `C=CCn1c(CCCOc2ccc(Cl)cc2Cl)nnc1SCC(=O)Nc1nccs1`?
OX1R antag-1: 36; GPR7 antagonist: -3; TAAR1 antagonist: 49*; OX1R antag-2: 43; CHO parental Ca: 5; TAAR1 agonist: 26; OX1R Fluo8 conf: 23; CHO Ca triplic: 8; nonsel antag count: 32*; TAAR1 antag conf: 41; Ga16 nonsel ag: 7; TAAR1 ag count: 12
